From article PMC3215871 (Cancer Chemotherapy and Pharmacology, 2011)
Where “and” joins values, the source holds several entries; their conditions need not be identical. Identical values can stand only once. Like-named read-outs stand apart in the source and are kept apart here. Peptide text beside a SMILES is read from it. * marks the point of attachment. Cbz = O=C(OCc1ccccc1)*

Tests used:
20S proteasome [1] = biological target: T1, 20S proteasome (Mus musculus, UniProt O55234); assay: 20S proteasome activity in blood, enzymatic assay; assay type: in vivo, mice; settings: for inhibition at 0.8 mg/kg: mouse
T1 sequence (O55234 60-264): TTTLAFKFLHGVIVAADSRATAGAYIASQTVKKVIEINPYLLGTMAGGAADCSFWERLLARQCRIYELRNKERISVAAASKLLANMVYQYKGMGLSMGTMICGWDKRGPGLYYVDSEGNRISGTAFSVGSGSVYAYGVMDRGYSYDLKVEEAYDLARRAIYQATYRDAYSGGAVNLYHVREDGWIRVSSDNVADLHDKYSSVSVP
Procedure, shortened: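 20S proteasome activity in blood measured by an enzymatic assay on samples taken 4 h after dosing. Schedules were bortezomib 0.8 mg/kg IV, EGCG 50 mg/kg IV alone, EGCG 50 mg/kg IV then bortezomib 2 min later, or EGCG 50 mg/kg SC then bortezomib 30 or 60 min later. Inhibition expressed relative to vehicle controls.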

[2] = test system: mouse xenograft models of human MM; settings: cited from earlier work
RPMI-8226 cells = assay: Bortezomib–EGCG combination matrix, ATP luminescence cell viability; assay type: cell-based, human
[3] = cited from earlier work
[4] = test system: CWR22 human prostate xenograft tumors; assay: In vivo antitumor activity; set-up: species or system mice
Procedure, shortened: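 Male CB-17 SCID mice aged 5–8 weeks implanted SC in the flank (trocar) with CWR22 fragments; randomised at 150–250 mm3 (n = 9/group). EGCG 50 mg/kg IV or SC BIW for 7 doses; ascorbic acid 40 or 500 mg/kg PO QD for 22 days; vehicle 0.9% saline. Calipers BIW; volume = 0.5 × length × width². TGI from mean volumes versus control on day 22 or 25.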

MM cell lines = settings: 10 nM bortezomib, several MM cell lines; cited from earlier work
[5] = test system: phospho-β-catenin (Ser33/Ser37/Thr41), GADD34 and ATF3; assay: Western blot of xenograft tumors for proteasome substrate and ER stress markers; assay type: in vivo, human; settings: 4 h
Procedure, shortened: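 CWR22 xenograft tumours harvested 4 h after dosing with bortezomib 0.8 mg/kg IV, EGCG 50 mg/kg IV, or EGCG (IV, then bortezomib 2 min later; SC, then bortezomib 30 or 60 min later). Western blots probed for phospho-β-catenin (Ser33/Ser37/Thr41), GADD34 and ATF3, compared with vehicle controls.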

glioblastoma cell line = settings: 20 μM EGCG, 20 nM bortezomib; cited from earlier work
[6] = cited from earlier work; for maximal plasma concentration: humans, 800 mg EGCG supplements
[7] = Pharmacokinetics of EGCG in mice; assay type: in vivo; settings: for Cmax: read-out: mean Cmax
Procedure, shortened: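 Naïve female nude or male CB-17 SCID mice aged 5–8 weeks given EGCG in 0.9% saline: PO 50, IV 50 and 100, or SC 50 mg/kg. Cardiac blood taken under CO2 from 5 min to 48 h; EDTA plasma stabilised 1:1 with ascorbic acid/EDTA, stored at −80°C, assayed by LC/MS/MS. Concentrations at bortezomib dosing times projected from these profiles.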

20S proteasome [8] = biological target: T2, 20S proteasome (Homo sapiens, UniProt P28074); assay: 20S proteasome activity in xenograft tumors, enzymatic assay; assay type: in vivo
T2 sequence (P28074 60-263): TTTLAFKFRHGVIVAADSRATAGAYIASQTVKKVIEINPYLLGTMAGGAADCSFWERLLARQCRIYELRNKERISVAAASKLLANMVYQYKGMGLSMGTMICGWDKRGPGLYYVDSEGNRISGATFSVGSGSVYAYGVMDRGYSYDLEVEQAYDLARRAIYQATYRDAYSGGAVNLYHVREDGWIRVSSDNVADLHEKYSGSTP
Procedure, shortened: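 CWR22 human prostate tumor fragments were implanted subcutaneously by trocar in the flank of male CB-17 SCID mice aged 5–8 weeks. Tumor-bearing mice received an IV dose of the test compound. At 4 h, tumors were collected and 20S proteasome activity was measured by an enzymatic assay. Inhibition is expressed as a mean percentage relative to vehicle-treated controls.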

[9] = cited from earlier work; remark: listed apart in the source
RPMI8226 cells = settings: cited from earlier work
[10] = humans, oral dose of 1,250 mg; cited from earlier work
[11] = Pharmacokinetics of ascorbic acid; assay type: in vivo, mice; settings: for Cmax / Tmax: male, CB-17 SCID, mouse, po
Procedure, shortened: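 Male CB-17 SCID mice bearing CWR22 tumours (naïve mice also sampled) given ascorbic acid 40 or 500 mg/kg PO in 0.9% saline. Cardiac blood taken at 0.5–6 h into lithium heparin; plasma stabilised 1:1 with 10% metaphosphoric acid, stored at −80°C. LC/MS/MS in negative ion MRM mode (m/z 175.0/114.8).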

[12] = human plasma, within an hour post-dose; cited from earlier work
[13] = iv, read-out: mean 20S proteasome inhibition

In the case of O=C(O[C@@H]1Cc2c(O)cc(O)cc2O[C@@H]1c1cc(O)c(O)c(O)c1)c1cc(O)c(O)c(O)c1 [EGCG, epigallocatechin gallate], the “inhibition of proteasome activity compared with vehicle controls” value (20S proteasome [1]; blood, EGCG 50 mg/kg IV alone, 4 h (Fig. 4a)) is given as “No inhibition”, the “effect on the antitumor effects of bortezomib” value ([2]; oral EGCG 25 or 50 mg/kg, bortezomib i.p. 0.5 mg/kg) is given as “inhibits the antitumor effects” and the “antagonism of 40 nM bortezomib” value (RPMI-8226 cells; EGCG 3.8 μM) is given as “no antagonism”. For the same compound, the “cytotoxicity of EGCG on its own” value (RPMI-8226 cells; EGCG 100 μM) was “cytotoxic”, the “impact on the cytotoxicity of bortezomib” value (RPMI-8226 cells; EGCG concentrations of up to 0.4 μM) was “no impact” and the “EGCG concentration required for a substantial shift in the potency of bortezomib” value (RPMI-8226 cells; RPMI8226 cell viability) was > 1000 nM. For the same compound, the plasma concentration ([3]; 50 mg/kg EGCG administered intragastrically, at 50 min) was “approximately 60 nM”, the maximal plasma concentrations ([3]; mice, oral dosing of 50 and 80 mg/kg) was 0.06 to 0.28 µM and the TGI ([4]; EGCG 50 mg/kg IV BIW alone) was −15.3%. For the same compound, the TGI ([4]; EGCG 50 mg/kg SC BIW single agent) was 3.6%, the “EGCG concentrations that antagonized the cytotoxic effect of bortezomib” value (MM cell lines) was ≥ 2.5 µM and the “levels of phospho-β-catenin, GADD34, and ATF3” value ([5]; EGCG 50 mg/kg IV on its own) was “does not change levels”. For the same compound, the “effect on proteasome inhibition by bortezomib” value (glioblastoma cell line) was “blocked proteasome inhibition”, the “EGCG concentration measured clinically” value ([6]; humans taking EGCG supplements) was 0.6 to 3 µM and the maximal plasma concentration ([6]; taken after fasting) was “approximately 3 μM and 1,522 ng/ml”. The maximal plasma concentration ([6]; taken with food) was “approximately 0.6 μM and 294 ng/ml”, the “Projected plasma concentration of EGCG at the time of bortezomib dosing” value (shortened to “Projected plasma concentration of EGCG”) ([7]; 50 mg/kg IV EGCG, 2 min interval) was 224 µM and the “Projected plasma concentration of EGCG” value ([7]; 50 mg/kg SC EGCG, 30 min interval) was 11 to 16 µM. The “Projected plasma concentration of EGCG” value ([7]; 50 mg/kg SC EGCG, 60 min interval) was 4 to 8 µM, the “time plasma concentration remained higher than 3 μM” value ([7]; IV and SC dosing at 50 mg/kg) was ~2 h and the “maximal EGCG concentration” value ([7]; SC 50 mg/kg) was > 25 µM. The EGCG plasma concentration ([7]; SC 50 mg/kg, 30 min post-dose, first study) was 16.2 µM, the EGCG plasma concentration ([7]; SC 50 mg/kg, 30 min post-dose, second study) was 11.3 µM and the EGCG plasma concentration ([7]; SC 50 mg/kg, 1 h post-dose, first study) was 8.4 µM. The EGCG plasma concentration ([7]; SC 50 mg/kg, 1 h post-dose, second study) was 3.9 µM, the EGCG plasma concentration ([7]; SC 50 mg/kg, 2 h post-dose, first study) was 2.8 µM and the EGCG plasma concentration ([7]; SC 50 mg/kg, 2 h post-dose, second study) was 2.5 µM. For the same compound, the “mean plasma Tmax” value ([7]; SC 50 mg/kg, naïve male CB17 SCID mice, both studies) was 0.083 h, the “plasma levels of EGCG” value ([7]; after IV dosing (50 and 100 mg/kg), within 30 min of dosing) was < 20 µM and the maximal plasma concentration ([7]; oral dosing 50 mg/kg) was < 0.1 µM. The Cmax ([7]; SC 50 mg/kg, naïve male CB17 SCID mice, first study) was 33.7 µM, the Cmax ([7]; SC 50 mg/kg, naïve male CB17 SCID mice, second study) was 26 µM and the “mean plasma Tmax” value ([7]; single oral dose 50 mg/kg, naïve female nude mice) was 0.5 h. For the same compound, the “inhibition of proteasome activity compared with vehicle controls” value (20S proteasome [8]; tumor, EGCG 50 mg/kg IV alone, 4 h (Fig. 4a)) was “No inhibition”.
For CC(C)C[C@@H](C=O)NC(=O)[C@H](CC(C)C)NC(=O)[C@H](CC(C)C)NC(=O)OCc1ccccc1 [MG-132] (Cbz-Leu-Leu-Leu-aldehyde), the “effect of EGCG on the proteasome inhibitor” value [9] is listed as “has no effect”.
For CC(C)C[C@H](NC(=O)[C@H](CC(C)C)NC(=O)[C@H](CC(C)C)NC(=O)OCc1ccccc1)B(O)O [MG-262], the “effect of EGCG on the proteasome inhibitor” value [9] is listed as “antagonizes”.
For O=C1O[C@H]([C@@H](O)CO)C(O)=C1O [ascorbic acid], the “antagonism of the activity of bortezomib” value (RPMI8226 cells; 30 μM ascorbic acid, 5 and 10 nM bortezomib) is given as “partially antagonized”, the “antagonism of the activity of bortezomib” value (RPMI8226 cells; 250 μM ascorbic acid, 5–10 nM bortezomib) is given as “nearly complete antagonism” and the “effect on the antitumor effects of bortezomib” value ([2]; oral vitamin C 40 mg/kg/day, bortezomib IV 0.1 mg/kg) is given as “inhibits the antitumor effects”. The TGI ([4]; ascorbic acid 40 mg/kg PO QD alone) was −24.4%, the TGI ([4]; ascorbic acid 500 mg/kg PO QD alone) was −15.5% and the maximal concentrations [10] was “approximately 150 μM”. It also gave a Cmax ([11]; plasma, 40 mg/kg) of 72.8 µM, a Tmax ([11]; plasma, 40 mg/kg) of 4 h and a Cmax ([11]; plasma, 500 mg/kg) of 193 µM. The Tmax ([11]; plasma, 500 mg/kg) was 2 h, the “time elevated plasma level above endogenous is maintained” value ([11]; oral dosing 40 and 500 mg/kg) was “at least 6 h” and the “levels of endogenous ascorbic acid” value ([11]; plasma, naïve or CWR22 tumor-bearing male CB-17 SCID mice) was 48.3 to 59.2 µM.
In the case of CC(C)C[C@H](NC(=O)[C@H](Cc1ccccc1)NC(=O)c1cnccn1)B(O)O [bortezomib, reference compound], the “effect of EGCG on the proteasome inhibitor” value [9] is given as “antagonizes”, the “drop of plasma concentrations” value [12] is given as “more than 10 fold” and the inhibition at 0.8 mg/kg (20S proteasome [1]; [13]) is given as 44%. For the same compound, the inhibition at 0.8 mg/kg (20S proteasome [1]; read-out: mean proteasome inhibition) was 59%, the “increase in the IC50 of bortezomib” value (RPMI-8226 cells; 3.8 μM EGCG versus no EGCG) was 2.5 fold and the IC50 (RPMI-8226 cells; read-out: Btz IC50, RPMI-8226 cells, 48 h, EGCG 425 nM (0.4 μM)) was 7 nM. The TGI ([4]; bortezomib 0.8 mg/kg IV BIW alone, vitamin C study (Fig. 5b)) was 62.8%, the TGI ([4]; bortezomib 0.8 mg/kg IV BIW single agent, across EGCG studies, versus control) was 53.9–58.9% and the “levels of phospho-β-catenin, GADD34, and ATF3 compared with vehicle controls” value ([5]; bortezomib 0.8 mg/kg IV) was “elevated levels”. The inhibition at 0.8 mg/kg (20S proteasome [8]; [13]) was 52%.
For Cc1c(O)cccc1C(=O)N[C@@H](CSc1ccccc1)[C@H](O)CN1C[C@H]2CCCC[C@H]2C[C@H]1C(=O)NC(C)(C)C [nelfinavir], the “effect of EGCG on the proteasome inhibitor” value [9] is given as “has no effect”.
